Reference: ChEMBL document CHEMBL1629507, “Small molecule inhibitors of hantavirus infection” (Bioorg Med Chem Lett, 2010)
Where a SMILES comes first, the peptide text is derived from it. [ ]: non-standard residue; d: D form. The star is where a group is joined. Phe(4-F) = N[CH](Cc1ccc(F)cc1)C(=O)O; Tos = Cc1ccc(S(=O)(=O)*)cc1

biological target: Integrin alpha-V/beta-3 (Homo sapiens) (UniProt P05106+P06756); assay: Inhibition of human alphaVbeta3 receptor expressed in african green monkey Vero E6 cells assessed as inhibition of SNV infection in cells at 1 uM by immunofluorescent assay; format: cell-based
How it was run: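 Vero E6 cells (10^4/well, duplicate wells) were grown 24 h at 37 °C in MEM with 2.5% FBS. They were pretreated 1 h at 37 °C with small molecules (1 µM) or cyclic peptides (2 mM, in PBS pH 7.4). SNV strain SN77734 (500–1,000 FFU/ml) was then added for 1 h, then washed out. After 24–36 h, cells were fixed and stained with anti-SNV N plus FITC antibody, and foci counted. % inhibition is relative to untreated cells, normalized to ReoPro 80 µg/ml set as 80%; at least 4 replicates.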

| Structure (SMILES) | inhibition [%] |
| --- | --- |
| O=C(NCc1cccnc1)C(Cc1ccccc1)NS(=O)(=O)c1cccc2nsnc12 (centres undefined) | 35 |
| CN1CCN(C(=O)C(Cc2ccccc2)NS(=O)(=O)c2cccc3cccnc23)CC1 (centres undefined) | 0 |
| O=C(NC(Cc1c[nH]c2ccccc12)C(=O)OCC(=O)c1ccc(Cl)cc1)Oc1ccccc1 (centres undefined) | 29 |
| Cc1nnc(SCC(=O)NCCc2cccs2)c2nn(-c3ccccc3)c(C)c12 | 17 |
| COc1ccccc1NC(=O)C(Cc1ccccc1)NS(=O)(=O)c1cccc2cccnc12 (centres undefined) | 19.3 |
| CC1CCN(CCNC(=O)C(Cc2ccccc2)NS(=O)(=O)c2cccc3cccnc23)CC1 (centres undefined) | 7 |
| O=C(C(Cc1ccccc1)NS(=O)(=O)c1cccc2cccnc12)N1CCC2(CC1)OCCO2 (centres undefined) | 9 |
| CC1(C)CC(=O)c2cc(C(=O)NCCCN3CCOCC3)c(=O)n(-c3ccc(Cl)cc3)c2C1 | 18 |
| O=C(NCc1ccccc1)C(Cc1ccccc1)NS(=O)(=O)c1cccc2nsnc12 (centres undefined) | 3.2 |
| O=C(NCc1ccc(Cl)cc1)C(Cc1ccccc1)NS(=O)(=O)c1cccc2cccnc12 (centres undefined) | 9.1 |
| O=C(C(Cc1ccccc1)NS(=O)(=O)c1ccc2nsnc2c1)N1CCC2(CC1)OCCO2 (centres undefined) | 6 |
| CCc1ccc(CNC(=O)C2CCCN(c3ncnc4onc(-c5ccc(F)cc5)c34)C2)cc1 (centres undefined) | 7 |
| O=C(N/N=C/c1ccc(Br)s1)c1cc(-c2ccccc2)nc2ccccc12 | 5 |
| Cc1cccc(CN2C(=O)c3ccccc3Sc3ccc(C(=O)NCc4cccs4)cc32)c1 | 8.3 |
| CCOc1ccccc1CNC(=O)C1CCCN(c2ncnc3onc(-c4ccc(F)cc4)c23)C1 (centres undefined) | 18 |
| O=C(NCCC1=CCCCC1)C(Cc1ccccc1)NS(=O)(=O)c1cccc2nsnc12 (centres undefined) | 0 |
| O=C(NCc1ccc(Cl)cc1)C1CCCN(c2ncnc3onc(-c4ccc(F)cc4)c23)C1 (centres undefined) | 23.6 |
| COc1cccc(CNC(=O)C(Cc2ccccc2)NS(=O)(=O)c2cccc3cccnc23)c1 (centres undefined) | 0.8 |
| O=C(NCc1ccccc1Cl)C(Cc1ccccc1)NS(=O)(=O)c1cccc2nsnc12 (centres undefined) | 0 |
| O=C(CCCn1c(=O)c2sccc2n(Cc2ccc(F)cc2)c1=O)NCc1ccco1 | 0 |
| COc1ccc(NC(=O)C(Cc2ccccc2)NS(=O)(=O)c2cccc3cccnc23)c(OC)c1 (centres undefined) | 22.5 |
| NS(=O)(=O)c1ccc(CCNC(=O)C(NS(=O)(=O)c2cccc3nsnc23)c2ccccc2)cc1 (centres undefined) | 6 |
| O=S(=O)(c1cccc(SCc2ccccc2)c1)c1cccc(SCc2ccccc2)c1 | 44.2 |

| Structure (SMILES) | inhibition [%] |
| --- | --- |
| Cc1ccc(S(=O)(=O)NC(Cc2ccccc2)C(=O)NC(CCCNC(=N)N)C(=O)O)cc1 (stereo not drawn) (Tos-Phe-Arg-OH; configuration not given here) | 0 |
| NS(=O)(=O)c1ccc(CCNC(=O)C(Cc2ccccc2)NS(=O)(=O)c2cccc3nsnc23)cc1 (centres undefined) | 9.6 |
| COc1ccc(Cc2cccc(CNC(=O)C3CCCN(c4ncnc5onc(-c6ccc(F)cc6)c45)C3)c2)cc1 (centres undefined) | 39 |
| O=C(NCCc1ccc(Cl)cc1)C1CCCN(c2ncnc3onc(-c4ccc(F)cc4)c23)C1 (centres undefined) | 14.5 |
| O=C(NCC1CCCO1)C(Cc1ccccc1)NS(=O)(=O)c1cccc2nsnc12 (centres undefined) | 2 |
| COc1cccc(C(CC(=O)NCCCN2CCOCC2)NS(=O)(=O)c2ccc(C)cc2)c1OC (centres undefined) | 0 |
| CCc1ccccc1NC(=O)C(Cc1ccccc1)NS(=O)(=O)c1cccc2nsnc12 (centres undefined) | 2 |
| O=C(Nc1ccccc1Cl)C(Cc1ccccc1)NS(=O)(=O)c1cccc2nsnc12 (centres undefined) | 10 |
| O=C(NCc1ccccc1Cl)C(Cc1ccccc1)NS(=O)(=O)c1cccc2cccnc12 (centres undefined) | 21.4 |
| COc1ccc(CNC(=O)C2CCCN(c3ncnc4onc(C)c34)C2)cc1 (centres undefined) | 4.6 |
| COc1ccc(/C=N/NC(=O)c2sc3ccccc3c2Cl)cc1CSc1ccccn1 | 0 |
| O=C(C(Cc1ccccc1)NS(=O)(=O)c1cccc2cccnc12)N1CCOCC1 (centres undefined) | 4.5 |
| COc1ccccc1C1CC(c2c(O)[nH]c(=O)n(CCc3ccccc3)c2=O)=Nc2ccccc2S1 (centres undefined) | 18 |
| COc1ccc(OC)c(NC(=O)C(Cc2ccccc2)NS(=O)(=O)c2cccc3nsnc23)c1 (centres undefined) | 6.4 |
| CC(NC(=O)C(Cc1ccccc1)NS(=O)(=O)c1cccc2nsnc12)c1ccccc1 (centres undefined) | 2 |
| O=C(CSc1nc2ccccc2n1S(=O)(=O)c1ccc(Cl)cc1)NCCc1ccccc1 | 13.6 |
| Cc1cccc(OCC(=O)N/N=C/c2ccc(OC(=O)/C=C/c3ccco3)cc2)c1 | 8 |
| O=C(NCc1cccc(Cl)c1)C1CCCN(c2ncnc3onc(-c4ccc(F)cc4)c23)C1 (centres undefined) | 6 |
| O=C(N/N=C1\C(=O)N(CN(Cc2ccccc2)Cc2ccccc2)c2ccccc21)c1cccs1 | 3.8 |
| N#Cc1ccccc1Cn1c(=O)n(CCC(=O)NCc2ccc3c(c2)OCO3)c(=O)c2ccccc21 | 1 |
| COc1ccc(CCNC(=O)C(Cc2ccccc2)NS(=O)(=O)c2ccc(Cl)cc2)cc1OC (centres undefined) | 14 |
| CCOC(=O)C(NC(=O)/C(=C/c1ccc(Cl)cc1)NC(=O)c1ccco1)C(C)C (centres undefined) | 0 |
| Cc1ccc(S(=O)(=O)NC(CC(=O)NCc2cccnc2)c2ccco2)cc1 (centres undefined) | 7 |

| Structure (SMILES) | inhibition [%] |
| --- | --- |
| O=C(NCc1cccs1)C(Cc1ccccc1)NS(=O)(=O)c1cccc2cccnc12 (centres undefined) | 12 |
| COc1ccc(CCNC(=O)C(Cc2ccccc2)NS(=O)(=O)c2ccc(Br)cc2)cc1OC (centres undefined) | 14 |
| COc1ccc([N+](=O)[O-])cc1NC(=O)C(Cc1ccccc1)NS(=O)(=O)c1cccc2nsnc12 (centres undefined) | 8 |
| Cc1ccc(S(=O)(=O)NC(Cc2ccc(F)cc2)C(=O)NC(CCCNC(=N)N)C(=O)O)cc1 (centres undefined) (Tos-[Phe(4-F)]-Arg-OH; configuration not given here) | 0 |
| O=C(CCNS(=O)(=O)c1cccc2nsnc12)N(CCc1ccccc1)Cc1ccccc1 | 0 |
| O=S(=O)(c1cccc2cccnc12)N1CCN(Cc2ccc3c(c2)OCO3)CC1 | 0 |
| COc1ccc(OC)c(CNC(=O)C2CCCN(c3ncnc4onc(C)c34)C2)c1 (centres undefined) | 0 |
| O=C(NCCC1=CCCCC1)C(Cc1ccccc1)NS(=O)(=O)c1cccc2cccnc12 (centres undefined) | 19.3 |
| COc1ccc(Cl)cc1NC(=O)C(Cc1ccccc1)NS(=O)(=O)c1cccc2cccnc12 (centres undefined) | 8 |
| O=C(Cn1c(=O)n(Cc2ccc3c(c2)OCO3)c(=O)c2ccccc21)NCCc1ccccc1 | 25.9 |
| Cc1cc(C)cc(-n2c(=O)c3sccc3n(CC(=O)N3CCN(c4ccccc4)CC3)c2=O)c1 | 2.2 |
| O=C(CSc1nc2nccnc2c(=O)n1Cc1cccs1)NCCc1ccccc1 | 6 |
| Cc1ccc(C)c(NC(=O)C(Cc2ccccc2)NS(=O)(=O)c2cccc3cccnc23)c1 (centres undefined) | 0 |
| CN1CCN(c2ccccc2NC(=O)C(Cc2ccccc2)NS(=O)(=O)c2cccc3nsnc23)CC1 (centres undefined) | 9.6 |
| O=C(CCn1c(=O)c2ccccc2n(Cc2cc(=O)n3ccccc3n2)c1=O)NCc1ccco1 | 15 |
| O=C(C(Cc1ccccc1)NS(=O)(=O)c1ccc2nsnc2c1)N1CCn2c1nc1ccccc12 (centres undefined) | 0 |
| O=C1c2cccnc2C(=O)N1Cc1ccc(F)cc1S(=O)(=O)N1CCN(c2ccccc2F)CC1 | 2.3 |
| Cc1cccc(NC(=O)C(Cc2ccccc2)NS(=O)(=O)c2cccc3nsnc23)n1 (centres undefined) | 17.7 |
| Cc1cccc(C)c1NC(=S)N/N=C\c1cn(C)c2ccc(S(=O)(=O)N3CCOCC3)cc12 | 0 |
| COc1ccc(CCNC(=O)C(Cc2ccccc2)NS(=O)(=O)c2cccc3nsnc23)cc1OC (centres undefined) | 0 |
| Cc1cccc(CN2C(=O)c3ccccc3Sc3ccc(C(=O)NCc4ccco4)cc32)c1 | 26 |
| COc1ccc(N2CCN(C(=O)Cc3csc4nc(-c5ccc(F)cc5)cn34)CC2)cc1 | 0 |
| COc1ccccc1CNC(=O)C(Cc1ccccc1)NS(=O)(=O)c1cccc2cccnc12 (centres undefined) | 9.6 |

| Structure (SMILES) | inhibition [%] |
| --- | --- |
| Cc1noc2ncnc(N3CCCC(C(=O)NCc4ccc5c(c4)OCO5)C3)c12 (centres undefined) | 3 |
| O=C(c1ccco1)N1CCN(C(=O)C(Cc2ccccc2)NS(=O)(=O)c2ccc3nsnc3c2)CC1 (centres undefined) | 22 |
| O=C(O)CCCCCNC(=O)/C(=C/c1ccccc1)NC(=O)c1ccco1 | 0 |
| CCOC(=O)N1CCC(NC(=O)C(Cc2ccccc2)NS(=O)(=O)c2cccc3nsnc23)CC1 (centres undefined) | 0 |
| Cc1ccc(Cl)cc1NC(=O)C(Cc1ccccc1)NS(=O)(=O)c1cccc2nsnc12 (centres undefined) | 3.2 |
| O=C(NCc1ccco1)C(Cc1ccccc1)NS(=O)(=O)c1ccc2nsnc2c1 (centres undefined) | 21 |
| O=C(Cn1c(=O)n(Cc2ccco2)c(=O)c2sc3ccccc3c21)NCc1ccc(Cl)cc1 | 0 |
| Nc1c([S+]([O-])Cc2ccc(Cl)cc2)sc2nc(-c3cccs3)cc(-c3ccccc3)c12 (centres undefined) | 1 |
| COc1ccccc1CNC(=O)C1CCCN(c2ncnc3onc(-c4ccc(F)cc4)c23)C1 (centres undefined) | 16 |
| CCOC(=O)N1CCN(C(=O)C(Cc2ccccc2)NS(=O)(=O)c2ccc3nsnc3c2)CC1 (centres undefined) | 4 |
| O=C(CSc1nc2nccnc2c(=O)n1Cc1ccc2c(c1)OCO2)NCCc1ccccc1 | 8 |
| O=C1c2cccnc2C(=O)N1Cc1ccc(F)cc1S(=O)(=O)N1CCC(Cc2ccccc2)CC1 | 0 |
| O=C(NCCc1ccccc1)C(Cc1ccccc1)NS(=O)(=O)c1ccc(Br)cc1 (centres undefined) | 6.4 |
| O=C(NC1CCCCCC1)C(Cc1ccccc1)NS(=O)(=O)c1cccc2nsnc12 (centres undefined) | 0 |
| COc1ccc(OC)c(CNC(=O)C2CCCN(c3ncnc4onc(-c5ccc(F)cc5)c34)C2)c1 (centres undefined) | 28 |
| COc1ccc(/C=C(\NC(=O)c2ccccc2)C(=O)NCCCCCC(=O)O)cc1 | 8 |
| COc1ccc(C(CC(=O)NCCN2CCOCC2)NS(=O)(=O)c2ccc(Cl)cc2)cc1 (centres undefined) | 0 |
| O=C(CC(NS(=O)(=O)c1ccc(Cl)cc1)c1ccco1)NCc1cccnc1 (centres undefined) | 9.6 |
| CCCCN(CC)CCCNC(=O)C1CCCN(c2ncnc3onc(C)c23)C1 (centres undefined) | 3.1 |
| CCC(Sc1nc2ccsc2c(=O)n1Cc1ccc2c(c1)OCO2)C(=O)NCc1ccco1 (centres undefined) | 41 |
